What was measured:
[1] = target: GSALDH activity of SmPutA (Sinorhizobium meliloti, UniProt F7X6I3); assay: GSALDH activity measurements; assay type: biochemical; conditions: for Ki / α: P5C variable substrate
mammalian GSALDH = conditions: competitive with P5C; cited from earlier work
SmPutA = assay: Fluorescence-based thermal shift assay; assay type: binding, Sinorhizobium meliloti; conditions: compound at 62.5 mM; ligand-free SmPutA T1/2 40.2 °C
[2] = tested on: GSALDH active site of SmPutA; assay: Co-crystallization / electron density in the GSALDH active site; parameters: species or system Sinorhizobium meliloti; conditions: co-crystallization at 50 mM
Outline: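 Recombinant SmPutA (expressed in E. coli) at 6 mg/mL in 50 mM Tris pH 8.0, 50 mM NaCl, 5% glycerol, 0.5 mM TCEP. Sitting-drop co-crystallization at 13 °C against 19% PEG-3350, 0.2 M ammonium sulfate, 0.1 M MgCl2, 0.1 M HEPES pH 8.0, 0.1 M sodium formate. Ligand at 50 mM, with or without 10 mM NAD+. Cryoprotected with added 15% PEG-200. Ligand density checked with polder omit maps.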

[3] = Competitive model, NAD+ fixed at 0.2 mM
[4] = Uncompetitive model, NAD+ fixed at 0.2 mM
[5] = Mixed model, NAD+ fixed at 0.2 mM

SMILES	Ki [1, 3] [mM]	ΔT1/2 (increase of midpoint of stability curve) (SmPutA) [°C]	Ki [1, 5] [mM]	α [1, 5]	other results
O=C(O)[C@H]1CCCN1 [D-Pro, D-proline]	1.5 ± 0.5				Ki [1, 4]: 4.5 ± 0.2 mM
O=C(O)[C@@H]1CCCN1 [L-Pro, L-proline]	11				Ki [1, 4]: 19 mM; Ki (mammalian GSALDH): 3 mM
O=C(O)[C@H]1C[C@@H](O)CN1 [CHDP, cis-4-hydroxy-D-proline]	8	4.0	25	0.9 ± 0.5	
O=C(O)[C@@H]1C[C@H](O)CN1 [CHLP, cis-4-hydroxy-L-proline]		2.1			Binding to GSALDH site (electron density) [2]: does not bind GSALDH; Inhibition of the GSALDH activity of SmPutA ([1]; fit to competitive model, L-P5C variable substrate, NAD+ fixed): does not inhibit
O=C(O)C1CCC=N1 [L-P5C, Δ^1-pyrroline-5-carboxylate]					Km ([1]; substrate of GSALDH activity of SmPutA, NAD+ fixed at 0.2 mM): 300 ± 100 µM
O=C(O)[C@@H]1C[C@@H](O)CN1 [THLP, trans-4-hydroxy-L-proline]	7	2.9	27	0.6 ± 0.1	
O=C(O)[C@H]1C[C@H](O)CN1 [THDP, trans-4-hydroxy-D-proline]	4.5 ± 0.5	5.6	10	1.6 ± 0.4	
